PMC6457131 (AIDS (London, England), 2019)
Entries after “also recorded” stand apart in the source; their conditions may differ.

Tests used:
[1] = test system: EcoHIV-infected mice; conditions: cited from earlier work
[2] = test system: EcoHIV; experiment: EcoHIV burdens in spleen cells and brain by quantitative PCR; format: in vivo, mice
[3] = test system: EcoHIV-infected mice; experiment: Contextual fear conditioning; format: in vivo; conditions: 129x1/SvJ mice, 1 month after infection, during intranasal insulin treatment
[4] = test system: EcoHIV-infected mice; experiment: Radial arm water maze; format: in vivo, C57BL/6J mice
[5] = Intranasal insulin pharmacokinetics in plasma, CSF and cortex; format: in vivo, C57BL/6 mice
[6] = test system: MAP2 and NeuN in CA1 and CA3 regions of the hippocampus; experiment: Hippocampal neuronal integrity by MAP2/NeuN immunofluorescence staining; format: in vivo, mice
How it was run: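 Brains came from 3 mice per variable after behavioural testing. After perfusion, frozen sections were immunostained for MAP2 (dendrites) and NeuN (neuronal nuclei) and imaged by confocal microscopy. Fluorescence was quantified in hippocampal CA1 and CA3.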

[7] = intranasal 2.4 IU; cited from earlier work
[8] = test system: neuronal function and metabolism-related genes in the brain; format: in vivo, mice; conditions: intranasal insulin daily for 9 days
[9] = intranasal insulin daily for 9 days, QPCR
[10] = intranasal 2.4 IU/mouse, uninfected mice, n = 3-8/group, observed value, ELISA
[11] = intranasal 2.4 IU/mouse, converted with 1 μIU/ml = 0.14 pmol/l

[N-]=[N+]=CC(=O)CC[C@H](N)C(=O)O [6-diazo-5-oxo-L-norleucine]
EcoHIV virus replication [1]: but not virus replication
murine NCI caused by EcoHIV [1]: can be prevented

Human insulin
peripheral virus burdens after discontinuation of insulin treatment ([2]; EcoHIV + insulin/disc group compared with untreated mice): significantly increased
HIV DNA brain levels, 3 months after infection [2, 9]: not significantly affected
HIV brain burdens, 1 month after infection [2, 9]: significantly reduced
HIV levels in spleen, 1 month after infection [2, 9]: no effect
contextual freezing response time of infected mice [3]: returned the freezing response time of infected mice to that of uninfected animals
RAWM visible platform latency (mobility, vision, motivation) ([4]; all mouse groups, intranasal insulin daily for 9 days): performed equally well
day of RAWM testing at which maximum effect on working memory was reached ([4]; infected mice, daily retention trial): ≤ 5 days
NCI in RAWM, 3 months after infection ([4]; intranasal 2.4 IU/mouse daily for 9 days, started 3 months after EcoHIV infection): completely reversed; also recorded: fully reversible
RAWM performance of infected animals after treatment cessation ([4]; last 3-day average, compared with infected, continually treated animals): dramatically worsened
cortex insulin level above baseline ([5]; for 3 h following intranasal 2.4 IU/mouse): more than 10 fold
duration of therapeutic intracerebral insulin concentrations ([5]; intranasal 2.4 IU/mouse): 2 to 3 h
time by which insulin cleared to baseline, cortex ([5]; intranasal 2.4 IU/mouse): ≤ 6 h
time by which insulin cleared to baseline, plasma ([5]; intranasal 2.4 IU/mouse): ≤ 6 h
time by which insulin cleared, CSF ([5]; intranasal 2.4 IU/mouse): ≤ 3 h
Cmax, CSF [5, 10]: 17 μIU/ml
Cmax, plasma [5, 10]: 11.7 μIU/ml
Tmax, CSF [5, 10]: 1 h
Cmax, CSF [5, 11]: 2.38 pmol/L
Cmax, cortex [5, 11]: 7.42 pM
Cmax, plasma [5, 11]: 1.64 pmol/L
half-life of insulin in cerebrospinal fluid ([5]; intranasal administration to mice): about 2 h
NeuN staining of neuronal cell bodies in hippocampus ([6]; all conditions tested): remained unaltered
MAP2 dendrite staining in CA1 and CA3 regions of hippocampus of infected mice ([6]; intranasal insulin daily for 9 days, three mice per variable): levels similar to uninfected mice
energy metabolism in mouse brain [7]: increases energy metabolism in mouse brain
plasma glucose levels [7]: but not plasma glucose levels
downmodulation of fourteen genes in brains of EcoHIV-infected mice [8]: fully reversed
